This is an account of results in ChEMBL document CHEMBL5042551, “Dynamic Combinatorial Optimization of In Vitro and In Vivo Heparin Antidotes” (J Med Chem, 2022).

Activity calls are given as the source filed them. The calls are words filed in the database; no cut-off is given here.

Test [1] has as its target Heparin. The experiment in a line: Binding affinity to heparin (unknown origin) assessed as apparent dissociation constant by SPR assay. Also noted: species or system Homo sapiens. The settings on record: read-out: Kd(app). In outline: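 Heparin-functionalized chip: biotin sensor chip loaded with streptavidin (50 μg/mL), then biotin-heparin (50 μg/mL). Ligands injected at 40 μL/min, 25 °C, in 25 mM Tris pH 7.5; surface regenerated with 10 mM HCl. Three independent runs at three ligand concentrations globally fitted to a 1:1 two-state (conformational change) model to give on/off rates and KDapp.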

For test [2], the system named is Heparin. In words: Inhibition of heparin (unknown origin) assessed as reversal of heparin reduced FXa protease activity by measuring Z-D-LGR-N(Me)ANBA peptide substrate at 1 uM hydrolysis after 30 mins. The settings on record: Homo sapiens. In outline: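 Human antithrombin III (0.02 IU/mL) and factor Xa (0.085 μg/mL) combined with heparin (0.1 IU/mL) and ligand (1 μM), then chromogenic substrate added (485 μM) with 4-nitroaniline as internal standard, shaken at 25 °C. Aliquots acid-quenched and analysed by HPLC at 405 nm; percent hydrolysis taken from normalized cleaved-peptide area, with no-heparin as maximal activity and heparin-only as maximal inhibition.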

In the next test the test system is A549. The experiment in a line: Cytotoxicity against human A549 cells assessed as reduction in cell viability at 25 to 50 uM incubated for 1 hr by MTT assay. The class given is functional, cell-based. The settings on record: dose 25-50 µM. The method in brief: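 A549 cells grown in DMEM with 10% FCS, 2 mM glutamine and antibiotics at 37 °C, 5% CO2; seeded at 7000 cells/well, exposed to compound in medium 24 h later for 1 h, then MTT (0.5 mg/mL) for 2 h, formazan dissolved in DMSO, absorbance read at 570 nm. Viability as percent of untreated cells; three independent experiments.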
(In general: Tetrazolium dyes change colour on reduction, which living cells bring about.)

Test [3] deals with Heparin. In words: Reversal of heparin mediated anticoagulant activity in heparinized CD-1 mouse at 2.2 to 4.4 mg/kg, iv after 10 mins by tail transection assay. The format is organism-based. The settings on record: dose 2.2-4.4 mg/kg. The method in brief:
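Eight-week-old male CD-1 mice anaesthetised with xylazine/ketamine, then given iv heparin (100 IU/kg) followed by ligand at 2.2 or 4.4 mg/kg; saline, heparin-only and ligand-only (4.4 mg/kg, n = 3) controls. Tails cut 5 mm from tip 5 min after injection and bled 10 min into 1 mL saline at 37 °C; blood volume from absorbance at 414 nm against a standard curve. ANOVA.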

Test [4] has as its system Heparin. In words: Reversal of heparin mediated anticoagulant activity in mouse blood after 15 mins. The settings on record: dose 90-250 µM. The method in brief: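 Freshly drawn, untreated mouse blood split into 300 μL aliquots, given heparin (130 μM, per disaccharide repeat unit) plus ligand at various concentrations; after 15 min, clotting judged by inverting the tubes and photographing.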

In test [5] the target is Heparin. In words: Binding affinity to heparin (unknown origin) assessed as apparent dissociation constant by fluorescence emission titration method. Also noted: species or system Homo sapiens. The settings on record: read-out: Kd(app). The method in brief: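 Binder at 10 μM in 1 mM Bis-Tris pH 7.5, excited at 280 nm; heparin stock (18 IU/mL) added in small portions with emission spectrum recorded after each addition. Full spectra globally fitted by nonlinear regression to a binding model of 1:1, 1:2 and 2:1 ligand–heparin disaccharide complexes to estimate equilibrium constants and apparent KD.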

Test [6] deals with Heparin. The experiment in a line: Binding affinity to heparin (unknown origin) assessed as apparent dissociation constant by ITC assay. Also noted: species or system Homo sapiens. The settings on record: read-out: Kd(app).

As for `N=C(N)NCCC[C@H](N)C(=O)NCCCN1CCN(CCCNC(=O)[C@@H](N)CCCNC(=N)N)CC1` [CIRAPARANTAG], at Heparin [1], the Kd is 1530 nM. Besides, the inhibition result with Heparin [2] is “Active”.

Turning to `Oc1c(CNCCCNCCCCNCCCNCc2ccc3ccccc3c2O)ccc2ccccc12`, in the test on Heparin [2], the inhibition result is “Active”.

On to `Oc1ccc2ccccc2c1CNCCCNCCCCNCCCNCc1c(O)ccc2ccccc12`, for which the result with A549 was inactive. In addition, in the test on Heparin [3], the result was Active. Further, the Activity entry in the test on Heparin [4] was “Dose-Dependent Effect”. Besides, the Kd on Heparin [1] was found to be 797 nM. Also, the inhibition result in the test with Heparin [2] is “Active”.

Consider `Oc1ccccc1CNCCCNCCCCNCCCNCc1c(O)ccc2ccccc12`, for which, on Heparin [1], the Kd was determined as 2620 nM.

Take `COc1ccccc1CNCCCNCCCCNCCCNCc1ccccc1OC`: the Kd on Heparin [1] was 33700 nM.

`Oc1ccccc1CNCCCNCCCCNCCCNCc1ccc2ccccc2c1O`: at Heparin [1], the Kd was found to be 1860 nM. Besides, the inhibition result with Heparin [2] is “Active”.

Turning to `Oc1ccccc1CNCCCNCCCCNCCCNCc1ccc2c(c1)Cc1ccccc1-2`, in the test on A549, the outcome was inactive. For the same compound, in the test on Heparin [3], the outcome was Active. For the same compound, the Activity result in the test with Heparin [4] is “Dose-Dependent Effect”. For the same compound, the Kd is 567 nM at Heparin [1] and 500 nM at Heparin [5]. Moreover, the inhibition entry in the test on Heparin [2] was “Active”.

For the compound `Oc1ccccc1CNCCCNCCCCNCCCNCc1cccc2ccccc12`, the Kd on Heparin [1] worked out at 1890 nM; at Heparin [6] it was 1300 nM.

Consider `Oc1ccccc1CNCCCNCCCCNCCCNCc1ccccc1O`, for which the Kd is 21500 nM at Heparin [1] and 22500 nM on Heparin [6].
